ChEMBL document CHEMBL2040831, “Discovery of ((S)-5-(methoxymethyl)-7-(1-methyl-1H-indol-2-yl)-2-(trifluoromethyl)-4,7-dihydropyrazolo[1,5-a]pyrimidin-6-yl)((S)-2-(3-methylisoxazol-5-yl)pyrrolidin-1-yl)methanone as a potent and selective I(Kur) inhibitor” (J Med Chem, 2012)
Values belong to the molecule of their own block, whether it stands above or below them. The source made the active and inactive calls. The calls are words filed in the database; no cut-off is given here.

Tests used:
Liver microsomes [1] = assay: Metabolic stability in rat liver microsomes; format: ADME, Microsome
[2] = Drug degradation assessed as GSH adduct formation by fluorescence detection assay; format: physicochemical
Summary of the method: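 Test article at 100 μM incubated 30 min at 37 °C with 2 mg/mL human liver microsomes in 0.1 M potassium phosphate buffer containing 2 mM NADPH and 2 mM dansyl glutathione. Quenched with 2 volumes of 5 mM dithiothreitol in methanol, vortexed and centrifuged. Supernatant analysed by HPLC with fluorescence detection (Ex 340 nm, Em 525 nm) to quantify GSH adducts.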

[3] = target: T1, Potassium voltage-gated channel subfamily A member 5 (Homo sapiens, UniProt P22460); assay: Inhibition of human KV1.5 ion channel expressed in mouse L929 cells by whole cell patch clamp assay; format: cell-based
T1 sequence (P22460 whole entry): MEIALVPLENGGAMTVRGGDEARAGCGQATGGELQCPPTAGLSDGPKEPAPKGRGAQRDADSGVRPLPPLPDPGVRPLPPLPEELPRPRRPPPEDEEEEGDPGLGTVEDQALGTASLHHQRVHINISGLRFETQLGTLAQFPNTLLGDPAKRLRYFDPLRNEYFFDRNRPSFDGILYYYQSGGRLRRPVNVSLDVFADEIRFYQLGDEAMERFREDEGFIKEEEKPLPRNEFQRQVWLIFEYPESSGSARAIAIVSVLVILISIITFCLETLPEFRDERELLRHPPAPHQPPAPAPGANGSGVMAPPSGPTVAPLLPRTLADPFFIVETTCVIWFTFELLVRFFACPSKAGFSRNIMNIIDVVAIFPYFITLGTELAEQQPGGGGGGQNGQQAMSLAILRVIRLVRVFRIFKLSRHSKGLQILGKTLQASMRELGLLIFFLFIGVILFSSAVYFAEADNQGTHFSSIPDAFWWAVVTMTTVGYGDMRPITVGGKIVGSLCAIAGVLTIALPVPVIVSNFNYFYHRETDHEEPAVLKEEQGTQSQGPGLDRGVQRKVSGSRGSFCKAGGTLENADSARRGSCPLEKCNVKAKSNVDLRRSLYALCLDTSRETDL

hERG (KCNH2) = hERG (KCNH2) (Homo sapiens, UniProt Q12809); assay: Inhibition of human ERG expressed in HEK293 cells at 10 uM by patch clamp assay; format: cell-based; settings: HEK293 cells expressing human ERG
hERG (KCNH2), sequence (Q12809 whole entry): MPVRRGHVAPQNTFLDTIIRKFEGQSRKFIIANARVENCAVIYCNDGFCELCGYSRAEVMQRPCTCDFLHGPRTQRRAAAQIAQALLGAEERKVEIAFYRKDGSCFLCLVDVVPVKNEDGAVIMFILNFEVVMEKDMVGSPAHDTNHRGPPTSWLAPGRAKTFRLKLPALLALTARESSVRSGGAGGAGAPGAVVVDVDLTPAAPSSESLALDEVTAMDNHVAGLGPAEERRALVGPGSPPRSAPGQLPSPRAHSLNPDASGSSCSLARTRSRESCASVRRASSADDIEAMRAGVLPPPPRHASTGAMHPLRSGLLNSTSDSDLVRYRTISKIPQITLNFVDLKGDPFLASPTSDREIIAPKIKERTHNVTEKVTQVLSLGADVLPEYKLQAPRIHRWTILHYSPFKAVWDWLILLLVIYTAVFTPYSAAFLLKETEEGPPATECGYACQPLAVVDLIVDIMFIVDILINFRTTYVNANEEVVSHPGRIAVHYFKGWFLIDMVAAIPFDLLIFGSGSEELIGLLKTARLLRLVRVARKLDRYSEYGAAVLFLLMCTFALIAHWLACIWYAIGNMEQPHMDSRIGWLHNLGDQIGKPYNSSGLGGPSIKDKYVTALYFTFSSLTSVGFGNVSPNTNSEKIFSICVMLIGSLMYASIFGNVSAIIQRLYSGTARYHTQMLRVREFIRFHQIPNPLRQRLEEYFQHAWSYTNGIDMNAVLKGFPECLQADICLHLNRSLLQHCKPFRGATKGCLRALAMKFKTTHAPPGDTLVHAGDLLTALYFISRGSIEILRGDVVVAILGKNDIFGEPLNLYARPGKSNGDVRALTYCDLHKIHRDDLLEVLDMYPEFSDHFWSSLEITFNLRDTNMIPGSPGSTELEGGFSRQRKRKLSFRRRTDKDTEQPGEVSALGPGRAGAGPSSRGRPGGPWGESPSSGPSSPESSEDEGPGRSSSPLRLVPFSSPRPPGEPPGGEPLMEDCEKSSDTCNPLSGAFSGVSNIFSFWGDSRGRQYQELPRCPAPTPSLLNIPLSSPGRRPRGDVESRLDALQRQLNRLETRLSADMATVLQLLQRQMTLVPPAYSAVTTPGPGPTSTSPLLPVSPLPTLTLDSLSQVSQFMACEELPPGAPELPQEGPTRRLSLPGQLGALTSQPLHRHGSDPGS

Liver microsomes [4] = assay: Metabolic stability in human liver microsomes; format: ADME, Microsome
[5] = target: T1, Potassium voltage-gated channel subfamily A member 5; assay: Inhibition of human KV1.5 ion channel expressed in mouse L929 cells at 0.3 uM by whole cell patch clamp assay; format: cell-based
[6] = Half life in dog at 5.6 umol/kg, iv and 5.2 umol/kg, po; format: ADME, organism-based, Canis lupus familiaris; settings: in vivo
Oryctolagus cuniculus [7] = assay: Antiatrial fibrillation activity in methoxamine-sensitised rabbit assessed as increase in atrial effective refractory period at 0.3 to 10 mg/kg, iv relative to control; format: functional, organism-based; settings: Cardiac atrium
[8] = Oral bioavailability in dog at 5.2 umol/kg; format: ADME, organism-based, Canis lupus familiaris; settings: in vivo
[9] = Half life in rat at 12 umol/kg, iv and 26 umol/kg, po; format: ADME, organism-based; settings: in vivo
[10] = Clearance in rat at 12 umol/kg, iv and 26 umol/kg, po; format: ADME, organism-based; settings: in vivo
[11] = Oral bioavailability in rat at 26 umol/kg; format: ADME, organism-based; settings: in vivo
Oryctolagus cuniculus [12] = assay: Antiatrial fibrillation activity in methoxamine-sensitised rabbit assessed as increase in atrial effective refractory period at 1 mg/kg, iv relative to control; format: functional, Cardiac atrium
Oryctolagus cuniculus [13] = assay: Proarrythmic activity in methoxamine-sensitized rabbit assessed as increase in ventricular effective refractory period at 0.3 to 10 mg/kg, iv relative to control; format: organism-based, Cardiac ventricle; parameters: dose 0.3-10 mg/kg, route intravenous; settings: in vivo
Plasma [14] = assay: Plasma concentration in methoxamine-sensitised rabbit AERP model at 3 mg/kg, iv; format: ADME, organism-based, Oryctolagus cuniculus; parameters: dose 3 mg/kg, route intravenous; settings: in vivo
Plasma [15] = assay: Plasma concentration in methoxamine-sensitised rabbit AERP model at 10 mg/kg, iv; format: ADME, organism-based, Oryctolagus cuniculus; parameters: dose 10 mg/kg, route intravenous; settings: in vivo
Plasma [16] = assay: Plasma concentration in methoxamine-sensitised rabbit AERP model at 1 mg/kg, iv; format: ADME, organism-based, Oryctolagus cuniculus; parameters: dose 1 mg/kg, route intravenous; settings: in vivo
[17] = Clearance in dog at 5.6 umol/kg, iv and 5.2 umol/kg, po; format: ADME, organism-based, Canis lupus familiaris; settings: in vivo
Plasma [18] = assay: Plasma concentration in methoxamine-sensitised rabbit AERP model at 0.3 mg/kg, iv; format: ADME, organism-based, Oryctolagus cuniculus; parameters: dose 0.3 mg/kg, route intravenous; settings: in vivo
[19] = Volume of distribution at steady state in rat at 12 umol/kg, iv and 26 umol/kg, po; format: ADME, organism-based; settings: in vivo, read-out: Vdss
[20] = Volume of distribution at steady state in dog at 5.6 umol/kg, iv and 5.2 umol/kg, po; format: ADME, organism-based, Canis lupus familiaris; settings: in vivo, read-out: Vdss
[21] = Inhibition of INa ion channel at 10 uM
[22] = Half life in rabbit at 5.6 umol/kg, iv; format: ADME, organism-based, Oryctolagus cuniculus; settings: in vivo
[23] = Clearance in rat at 12 umol/kg, iv and 25.5 umol/kg, po; format: ADME, organism-based; settings: in vivo
[24] = Clearance in rabbit at 5.6 umol/kg, iv; format: ADME, organism-based, Oryctolagus cuniculus; settings: in vivo
[25] = Inhibition of ICAL ion channel
[26] = Inhibition of ICAL ion channel at 10 uM
[27] = target: T2, A-type voltage-gated potassium channel KCND3 (Homo sapiens, UniProt Q9UK17); assay: Inhibition of KV4.3 ion channel
T2 sequence (Q9UK17 whole entry): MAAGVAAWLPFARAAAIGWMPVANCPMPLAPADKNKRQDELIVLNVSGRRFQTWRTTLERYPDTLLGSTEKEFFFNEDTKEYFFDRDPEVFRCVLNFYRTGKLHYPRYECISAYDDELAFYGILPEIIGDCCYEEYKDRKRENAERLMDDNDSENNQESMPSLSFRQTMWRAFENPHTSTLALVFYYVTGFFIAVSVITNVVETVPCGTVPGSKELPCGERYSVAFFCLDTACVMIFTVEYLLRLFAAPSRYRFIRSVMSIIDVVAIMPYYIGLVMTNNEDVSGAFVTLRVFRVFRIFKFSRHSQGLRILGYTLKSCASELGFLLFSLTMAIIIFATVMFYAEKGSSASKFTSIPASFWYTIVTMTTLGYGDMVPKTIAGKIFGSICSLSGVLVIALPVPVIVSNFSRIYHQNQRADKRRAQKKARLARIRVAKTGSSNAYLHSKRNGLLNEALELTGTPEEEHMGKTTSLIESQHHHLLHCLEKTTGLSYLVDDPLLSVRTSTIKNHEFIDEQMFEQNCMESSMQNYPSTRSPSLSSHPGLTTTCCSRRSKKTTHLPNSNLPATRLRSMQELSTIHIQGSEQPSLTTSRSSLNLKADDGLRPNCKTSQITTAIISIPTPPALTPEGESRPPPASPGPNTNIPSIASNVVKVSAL

[28] = Volume of distribution at steady state in rat at 12 umol/kg, iv and 25.5 umol/kg, po; format: ADME, organism-based; settings: in vivo, read-out: Vdss
[29] = target: Voltage-gated inwardly rectifying potassium channel KCNH2 (Homo sapiens, UniProt Q12809); assay: Inhibition of human ERG expressed in HEK293 cells by patch clamp assay; format: cell-based
Voltage-gated inwardly rectifying potassium channel KCNH2, sequence (Q12809 whole entry): as the sequence (Q12809 whole entry) above

[30] = Volume of distribution at steady state in rabbit at 5.6 umol/kg, iv; format: ADME, organism-based, Oryctolagus cuniculus; settings: in vivo, read-out: Vdss
[31] = Half life in rat at 12 umol/kg, iv and 25.5 umol/kg, po; format: ADME, organism-based; settings: in vivo
[32] = Inhibition of INa ion channel
[33] = Oral bioavailability in rat at 25.5 umol/kg; format: ADME, organism-based; settings: in vivo

- Stability (Liver microsomes [1]): Unstable
- GSH adduct formation [2]: 5%
- IC50 [3]: 100 nM
- Stability (Liver microsomes [4]): Unstable
Structure (SMILES): CC1=C(C(=O)N2CCC[C@H]2c2ccc(F)cc2)[C@@H](c2ccc(Cl)c(Cl)c2)n2nc(C)cc2N1
- inhibition at 10 µM (hERG (KCNH2)): 10%

- IC50 [3]: 281 nM
Structure (SMILES): CC1=C(C(=O)N2CCC[C@H]2c2cc(C)no2)[C@@H](c2nc3ccccc3s2)n2nc(C(F)(F)F)cc2N1

- IC50 [3]: 227 nM
Structure (SMILES): CC1=C(C(=O)N2CCC[C@H]2c2cc(C)no2)[C@@H](c2ccc(Cl)c(Cl)c2)n2nc(C3CC3)cc2N1

- inhibition [5]: 36%
Structure (SMILES): CC1=C(C(=O)N2CCC[C@H]2c2cc(C)no2)[C@@H](c2nc3ccccc3n2C)n2nc(C(F)(F)F)cc2N1

- GSH adduct formation [2]: 21%
- IC50 [3]: 83 nM
Structure (SMILES): CC1=C(C(=O)N2CCC[C@H]2c2cc(C)no2)[C@@H](c2ccc(Cl)c(Cl)c2)n2nccc2N1
- inhibition at 10 µM (hERG (KCNH2)): 41%

- IC50 [3]: 72 nM
Structure (SMILES): CC1=C(C(=O)N2CCC[C@H]2c2cc(C)no2)[C@@H](c2cc3ccccc3n2C)n2nc(C(F)(F)F)cc2N1
- inhibition at 10 µM (hERG (KCNH2)): 19%

- Stability (Liver microsomes [1]): Unstable
- GSH adduct formation [2]: < 1%
- IC50 [3]: 165 nM
- Stability (Liver microsomes [4]): Unstable
Structure (SMILES): CC1=C(C(=O)N2CCC[C@H]2c2cc(C)no2)[C@@H](c2ccc(Cl)c(Cl)c2)n2nc(C)cc2N1
- inhibition at 10 µM (hERG (KCNH2)): 13%

- Stability (Liver microsomes [1]): Stable
- half-life [6]: 108 min
- GSH adduct formation [2]: < 1%
- IC50 [3]: 101 nM
- bioavailability [8]: 53%
- half-life [9]: 60 min
- clearance [10]: 27 mL/min/kg
- bioavailability [11]: 68%
- clearance [17]: 11 mL/min/kg
- Vd [19]: 3 L/kg
- Stability (Liver microsomes [4]): Stable
- Vd [20]: 1.7 L/kg
Structure (SMILES): CC1=C(C(=O)N2CCC[C@H]2c2cc(C)no2)[C@@H](c2ccc(Cl)c(Cl)c2)n2nc(C(F)(F)F)cc2N1
- Activity (Oryctolagus cuniculus [7]): Active
- Activity (Oryctolagus cuniculus [12]): 20%
- Activity (Oryctolagus cuniculus [13]): Non-toxic
- concentration (Plasma [14]): 6.7 µM
- concentration (Plasma [15]): 17.3 µM
- concentration (Plasma [16]): 1700 nM
- inhibition at 10 µM (hERG (KCNH2)): 47%
- concentration (Plasma [18]): 700 nM

- inhibition [5]: 37%
Structure (SMILES): CC1=C(C(=O)N2CCC[C@H]2c2ccc(F)cc2)[C@@H](c2ccc(Cl)c(Cl)c2)n2nc(C(F)(F)F)cc2N1

- inhibition [21]: 10%
- half-life [22]: 120 min
- clearance [23]: 12 mL/min/kg
- clearance [24]: 47 mL/min/kg
- IC50 [25]: > 10 µM
- half-life [6]: 108 min
- inhibition [26]: 37%
- IC50 [27]: 5.8 µM
- IC50 [3]: 150 nM
- bioavailability [8]: 31%
- Vd [28]: 1.9 L/kg
- Vd [30]: 5 L/kg
- half-life [31]: 150 min
- IC50 [32]: > 10 µM
- clearance [17]: 29 mL/min/kg
- Vd [20]: 3.7 L/kg
- bioavailability [33]: 61%
Structure (SMILES): COCC1=C(C(=O)N2CCC[C@H]2c2cc(C)no2)[C@@H](c2cc3ccccc3n2C)n2nc(C(F)(F)F)cc2N1
- IC50 [29]: > 10 µM
- Activity (Oryctolagus cuniculus [13]): Non-toxic
- concentration (Plasma [14]): 2.1 µM
- concentration (Plasma [15]): 13.4 µM
- concentration (Plasma [16]): 700 nM
- inhibition at 10 µM (hERG (KCNH2)): 14%
- concentration (Plasma [18]): 300 nM

More lines, now with the values behind:

Structure (SMILES): CC1=C(C(=O)N2CCN(c3ccc(F)cc3)CC2)C(c2ccc(Cl)c(Cl)c2)n2nc(C)cc2N1 (racemic)
- Stability (Liver microsomes [1]): Unstable
- GSH adduct formation [2]: < 1%
- IC50 [3]: 124 nM
- inhibition at 10 µM (hERG (KCNH2)): 60%
- Stability (Liver microsomes [4]): Unstable

Structure (SMILES): COCC1=C(C(=O)N2CCC[C@H]2c2cc(C)no2)[C@@H](c2ccc(Cl)c(Cl)c2)n2nccc2N1
- IC50 [3]: 70 nM
- inhibition at 10 µM (hERG (KCNH2)): 14%

Structure (SMILES): CC1=C(C(=O)N2CCN(c3ccc(F)cc3)CC2)C(c2ccc(Cl)c(Cl)c2)n2nc(Cl)cc2N1 (racemic)
- IC50 [3]: 209 nM

Structure (SMILES): CC1=C(C(=O)N2CCN(c3ccc(F)cc3)CC2)C(c2ccc(Cl)c(Cl)c2)n2ncc(Cl)c2N1 (racemic)
- GSH adduct formation [2]: 4%
- inhibition [5]: 24%

Structure (SMILES): CC1=C(C(=O)N2CCC[C@H]2c2ccc(F)cc2)[C@@H](c2ccc(Cl)c(Cl)c2)n2ncc(C)c2N1
- GSH adduct formation [2]: < 1%
- inhibition [5]: 45%

Structure (SMILES): CC1=C(C(=O)N2CCN(c3ccc(F)cc3)CC2)C(c2ccc(Cl)c(Cl)c2)n2nc(C(F)(F)F)cc2N1 (racemic)
- IC50 [3]: 419 nM

Structure (SMILES): CC1=C(C(=O)N2CCN(c3ccc(F)cc3)CC2)[C@@H](c2ccc(Cl)c(Cl)c2)n2nccc2N1
- inhibition at 10 µM (hERG (KCNH2)): 42%

Structure (SMILES): CC1=C(C(=O)N2CCC[C@H]2c2ccc(F)cc2)[C@@H](c2ccc(Cl)c(Cl)c2)n2nccc2N1 [BMS-394136]
- GSH adduct formation [2]: 33%
- inhibition at 10 µM (hERG (KCNH2)): 30%

Structure (SMILES): CC1=C(C(=O)N2CCN(c3ccccc3)CC2)C(c2ccc(Cl)c(Cl)c2)n2nc(C)cc2N1 (racemic)
- IC50 [3]: 149 nM
- inhibition at 10 µM (hERG (KCNH2)): 29%
